Experimental data published in ChEMBL document CHEMBL3861960, “Leoligin, the Major Lignan from Edelweiss (Leontopodium nivale subsp. alpinum), Promotes Cholesterol Efflux from THP-1 Macrophages” (J Nat Prod, 2016).
Activity calls are given as the source filed them. The rule behind the calls is not given here.

How the values were obtained:
[1] = test system: THP-1; experiment: Effect on DNHD1 protein expression in human THP1 cells at 10 uM after 24 hrs by proteome analysis relative to control; assay type: functional
In short: (§1)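 PMA-differentiated THP-1 macrophages given 10 μM compound or DMSO for 24 h, then lysed in TRIzol. Proteins reduced with DTT, alkylated with iodoacetamide, digested with trypsin (1:50 w/w) for 16 h at 30 °C. Biological replicates pooled, analysed by LC-MS/MS on an Orbitrap Velos Pro with a 4 h gradient, FDR ≤0.05. Only unique peptides used; log2 peptide ratios averaged per protein and tested by one-sample t test versus vehicle.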

[2] = test system: THP-1; experiment: Effect on CD44 protein expression in human THP1 cells at 10 uM after 24 hrs by proteome analysis relative to control; assay type: functional; in short: as §1
[3] = test system: THP-1; experiment: Effect on NBEA protein expression in human THP1 cells at 10 uM after 24 hrs by proteome analysis relative to control; assay type: functional; in short: as §1
[4] = test system: THP-1; experiment: Effect on COMMD1 protein expression in human THP1 cells at 10 uM after 24 hrs by proteome analysis relative to control; assay type: functional; in short: as §1
[5] = test system: THP-1; experiment: Effect on LAMP1 protein expression in human THP1 cells at 10 uM after 24 hrs by proteome analysis relative to control; assay type: functional; in short: as §1
[6] = test system: THP-1; experiment: Induction of apo-A1-mediated cholesterol efflux from [3H]-cholesterol labeled human THP1 cells preincubated for 24 hrs followed by apo A1 addition measured after 6 hrs by scintillation counting method; assay type: functional, cell-based
In short: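 Differentiated THP-1 macrophages loaded with [3H]-cholesterol for 24 h in the presence of compound, or pioglitazone 10 μM as positive control. Medium then replaced with serum-free RPMI containing compound, with or without acceptor (10 μg/mL apo A1 or 1% human plasma from fasted volunteers), for 6 h. Efflux % = extracellular/total cpm with acceptor minus without acceptor, ×100, by scintillation counting. Three independent experiments.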

[7] = test system: THP-1; experiment: Effect on PTPRC protein expression in human THP1 cells at 10 uM after 24 hrs by proteome analysis relative to control; assay type: functional; in short: as §1
[8] = test system: THP-1; experiment: Effect on PLAUR protein expression in human THP1 cells at 10 uM after 24 hrs by proteome analysis relative to control; assay type: functional; in short: as §1
[9] = test system: THP-1; experiment: Effect on TUBA1A protein expression in human THP1 cells at 10 uM after 24 hrs by proteome analysis relative to control; assay type: functional; in short: as §1
[10] = test system: THP-1; experiment: Effect on SDE2 protein expression in human THP1 cells at 10 uM after 24 hrs by proteome analysis relative to control; assay type: functional; in short: as §1
[11] = test system: THP-1; experiment: Effect on CELSR3 protein expression in human THP1 cells at 10 uM after 24 hrs by proteome analysis relative to control; assay type: functional; in short: as §1
[12] = test system: THP-1; experiment: Effect on MGA protein expression in human THP1 cells at 10 uM after 24 hrs by proteome analysis relative to control; assay type: functional; in short: as §1
[13] = test system: THP-1; experiment: Effect on GOLGA5 protein expression in human THP1 cells at 10 uM after 24 hrs by proteome analysis relative to control; assay type: functional; in short: as §1
[14] = test system: THP-1; experiment: Effect on of ABCA1 protein expression in human THP1 cells at 10 uM after 24 hrs by proteome analysis relative to control; assay type: functional
[15] = Upregulation of ABCA1 protein expression in human THP1 cells at 10 uM after 24 hrs by Western blot method; assay type: functional, cell-based; conditions: THP-1
In short: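 THP-1 macrophages treated for 24 h with 10 μM compound, 10 μM pioglitazone or DMSO, then lysed in NP40 buffer (150 mM NaCl, 50 mM HEPES pH 7.4, 1% NP40) with protease and phosphatase inhibitors. 20 μg protein separated by SDS-PAGE and immunoblotted for ABCA1 with β-actin, ECL detection. Densitometry from four independent experiments.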

[16] = test system: THP-1; experiment: Effect on ART4 protein expression in human THP1 cells at 10 uM after 24 hrs by proteome analysis relative to control; assay type: functional; in short: as §1
[17] = test system: THP-1; experiment: Effect on CDK12 protein expression in human THP1 cells at 10 uM after 24 hrs by proteome analysis relative to control; assay type: functional; in short: as §1
[18] = Upregulation of ABCA1 mRNA expression in human THP1 cells at 10 uM after 24 hrs by qPCR method relative to control; assay type: functional, cell-based; conditions: THP-1
In short: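 THP-1 macrophages treated for 24 h with 10 μM compound, 10 μM pioglitazone or DMSO. Total RNA extracted and converted to cDNA; ABCA1 or ABCG1 measured by SYBR Green qPCR and expressed relative to 18S. Mean ± SD of four independent experiments; one-way ANOVA with Bonferroni test against DMSO.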

[19] = test system: THP-1; experiment: Effect on SMO protein expression in human THP1 cells at 10 uM after 24 hrs by proteome analysis relative to control; assay type: functional; in short: as §1
[20] = test system: THP-1; experiment: Effect on MAGEBS protein expression in human THP1 cells at 10 uM after 24 hrs by proteome analysis relative to control; assay type: functional; in short: as §1
[21] = Cytotoxicity against human THP1 cells assessed as decrease in cell viability at 1 to 20 uM after 24 hrs by resazurin assay; assay type: toxicity, cell-based; conditions: thp-1, 24 h
In short: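 THP-1 cells kept in RPMI-1640 with 10% heat-inactivated FBS, penicillin/streptomycin and 2 mM L-glutamine, then differentiated to macrophages with 200 nM PMA for 72 h. Exposed to compound for 24 h. Viability read by resazurin conversion as fluorescence (ex 535 nm, em 580 nm). Digitonin 50 μg/mL served as cytotoxic control. Mean ± SD of four independent experiments; one-way ANOVA with Bonferroni test against DMSO.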

[22] = test system: THP-1; experiment: Effect on TUSC2 protein expression in human THP1 cells at 10 uM after 24 hrs by proteome analysis relative to control; assay type: functional; in short: as §1
[23] = test system: THP-1; experiment: Effect on HIST1H2AB protein expression in human THP1 cells at 10 uM after 24 hrs by proteome analysis relative to control; assay type: functional; in short: as §1
[24] = test system: THP-1; experiment: Effect on TARBP1 protein expression in human THP1 cells at 10 uM after 24 hrs by proteome analysis relative to control; assay type: functional; in short: as §1
[25] = test system: THP-1; experiment: Effect on DYNLL2 protein expression in human THP1 cells at 10 uM after 24 hrs by proteome analysis relative to control; assay type: functional; in short: as §1

## C/C=C(/C)C(=O)OC[C@H]1[C@@H](Cc2ccc(OC)c(OC)c2)CO[C@@H]1c1ccc(OC)c(OC)c1
[1]
  fold change (FC): 0.6
[2]
  fold change (FC): 1.8
[3]
  fold change (FC): 1.6
[4]
  fold change (FC): 1.5
[5]
  fold change (FC): 1.8
[6]
  Activity: Dose-dependent effect
[7]
  fold change (FC): 1.7
[8]
  fold change (FC): 1.5
[9]
  fold change (FC): 1.5
[10]
  fold change (FC): 0.6
[11]
  fold change (FC): 1.6
[12]
  fold change (FC): 1.7
[13]
  fold change (FC): 2.3
[14]
  fold change (FC): 1.1
[15]
  Activity: Active
[16]
  fold change (FC): 1.6
[17]
  fold change (FC): 1.5
[18]
  fold change (FC): 2.4
[19]
  fold change (FC): 2.1
[20]
  fold change (FC): 0.4
[21]
  Activity: Non-Toxic
[22]
  fold change (FC): 1.5
[23]
  fold change (FC): 0.6
[24]
  fold change (FC): 0.6
[25]
  fold change (FC): 1.7
